The results in this text go back to ChEMBL document CHEMBL1649384, “Synthesis and antiproliferative activity of novel symmetrical alkylthio- and alkylseleno-imidocarbamates” (Eur J Med Chem, 2011).

A value given as a limit tells only on which side of the number the result lay.

In general, GI50 refers to the concentration that inhibits growth by half. Low values mean more potent growth inhibition, high ones less potent growth inhibition. Usually LC50 stands for the concentration lethal to half of the exposed cells or organisms. High values mean a less lethal substance, low ones a more lethal substance. As usually defined, the TGI is the concentration giving total growth inhibition.

The subject of one series is MCF7. Description: Cytotoxicity against human MCF7 cells after 72 hrs by MTT assay. Particulars: MCF7, 72 h. In kind it is functional. The essentials:
(§1)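 Cells seeded per well: Hep-G2 1×10⁴, HT-29 4×10³, K-562 4×10³, MCF-7 1.2×10⁴, MCF-10A 7×10³, PC-3 2×10³. MCF-10A were grown in supplemented MEBM at 37 °C, 5% CO₂. Five concentrations were tested between 0.01 and 100, with 72 h exposure. Formazan was read by A590. GI₅₀ was taken relative to untreated controls, from at least three independent experiments.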
(Formazan colour is commonly taken as a measure of viable cells.)

A further series concerns HT-29. In words: Cytotoxicity against human HT-29 cells after 72 hrs by MTT assay. In kind it is functional. Particulars: HT-29, 72 h; for CC50: read-out: LC50 (the source's name). An outline of the steps:
as §1

Another series has as its system K562. Description: Cytotoxicity against human K562 cells after 72 hrs by MTT assay. Format: functional. To be noted: K562, 72 h; for CC50: read-out: LC50 (the source's name). An outline of the steps: as §1
The next series relates to HepG2. Description: Cytotoxicity against human HepG2 cells after 72 hrs by MTT assay. Format: functional. Particulars: HepG2, 72 h; for CC50: read-out: LC50 (the source's name). An outline of the steps:
as §1

The subject of the next series is PC-3. Description: Cytotoxicity against human PC3 cells after 72 hrs by MTT assay. To be noted: PC-3, 72 h; for CC50: read-out: LC50 (the source's name). In kind it is functional. The essentials: as §1
Series [1] can be described thus: Cytotoxicity against human MCF10A cells after 72 hrs by MTT assay. Format: cell-based, MCF-10A. Particulars: for GI50 at 72 h: MCF10A cells; for LC50 / TGI: mcf-10a, 72 h. The essentials: as §1

Take `O=C(/N=C(/NC(=O)c1sccc1Cl)[Se]Cc1ccccc1)c1sccc1Cl`: the GI50 in the series with MCF7 turned out to be 3.68 µM; with HT-29, 6.51 µM; in the series on K562 it was 7.63 µM; in the series on HepG2 it was 4.42 µM; with PC-3, 52.7 µM. Further, the 50% lethal concentration (LC50) (in the series with MCF7; in series [1]) was above 100 µM in each case. The TGI is 28.3 µM in the series on MCF7; above 100 µM with HT-29; 95.8 µM in the series with K562; 45.5 µM with HepG2; above 100 µM in the series on PC-3; 28.33 µM in series [1]. The CC50 in the series on HT-29, in the series on K562, in the series on HepG2 and with PC-3 was above 100 µM in each case. In series [1], this compound showed a concentration for 50% growth inhibition (GI50) at 72 h of 3.68 µM.

In the case of `O=C(/N=C(/NC(=O)c1csc([N+](=O)[O-])c1)[Se]Cc1ccccc1)c1csc([N+](=O)[O-])c1`, the GI50 in the series with MCF7 is 24.4 µM; with HT-29, 9.25 µM; in the series with K562, 23.5 µM; with HepG2, 34.1 µM; in the series on PC-3, 35.9 µM. Also, the LC50 in the series with MCF7 came to 83.8 µM; in series [1], 83.76 µM. Further, the TGI was 54.1 µM in the series on MCF7; above 100 µM in the series with HT-29; 55.8 µM in the series with K562; 62.8 µM in the series on HepG2; 69.2 µM in the series with PC-3; 54.1 µM in series [1]. For the same compound, the CC50 in the series with HT-29 is above 100 µM; with K562, 88.2 µM; with HepG2 it was 91.6 µM; in the series with PC-3 it was above 100 µM. It took 24.4 µM to inhibit growth in series [1] by half (GI50 at 72 h).

Regarding `O=C(/N=C(/NC(=O)c1ccno1)[Se]Cc1ccccc1)c1ccno1`, the GI50 is 7.8 µM with MCF7; 6.82 µM in the series on HT-29; 20 µM in the series on K562; 9.12 µM in the series with HepG2; 53.1 µM in the series on PC-3. The LC50 (in the series on MCF7; in series [1]) was above 100 µM in each case. Moreover, the TGI was above 100 µM in the series on MCF7; above 100 µM in the series on HT-29; 57.3 µM in the series with K562; 58.9 µM in the series with HepG2; above 100 µM with PC-3; above 100 µM in series [1]. Further, the CC50 is above 100 µM in the series with HT-29, 94.7 µM in the series with K562, above 100 µM in the series on HepG2 and above 100 µM in the series with PC-3. In series [1], growth was halved (GI50 at 72 h) at 7.8 µM.

Turning to `O=C(/N=C(/NC(=O)c1cc2ccccc2s1)[Se]Cc1ccccc1)c1cc2ccccc2s1`, the 50% growth inhibitory concentration (GI50) amounted to 37.9 µM with MCF7; 6.51 µM in the series on HT-29; 14.9 µM with K562; 21 µM with HepG2; 30.5 µM with PC-3. Also, the 50% lethal concentration (LC50) (in the series on MCF7; in series [1]) was 87.9 µM throughout. Further, the TGI with MCF7 was 62.9 µM; in the series with HT-29 it was above 100 µM; in the series with K562 it was 42.8 µM; in the series with HepG2, 49 µM; in the series on PC-3 it was 58.4 µM; in series [1], 62.92 µM. In addition, the CC50 in the series with HT-29 is above 100 µM; with K562, 70.6 µM; with HepG2, 77 µM; with PC-3 it was 86.3 µM. Besides, it took 37.9 µM to inhibit growth in series [1] by half (GI50 at 72 h).

For `O=C(/N=C(/NC(=O)c1ccc2c(c1)OCO2)[Se]Cc1ccccc1)c1ccc2c(c1)OCO2`, the concentration for 50% growth inhibition (GI50) with MCF7 was 55.3 µM; in the series on HT-29, 57.3 µM; with K562 it was 97.8 µM; in the series on HepG2 it was above 100 µM; in the series with PC-3, above 100 µM. Besides, the median lethal concentration (LC50) (in the series with MCF7; in series [1]) was above 100 µM in each case. Moreover, the TGI (with MCF7; in the series on HT-29; in the series on K562; in the series with HepG2; in the series with PC-3; in series [1]) was above 100 µM in each case. Moreover, the CC50 in the series with HT-29, in the series on K562, with HepG2 and in the series on PC-3 was above 100 µM in each case. This compound displayed a GI50 at 72 h in series [1] of 55.3 µM.

On to `O=C(/N=C(/NC(=O)c1cnc2ccccc2c1)[Se]Cc1ccccc1)c1cnc2ccccc2c1`, for which the GI50 is 23.6 µM in the series with MCF7; 26.1 µM in the series with HT-29; 29.3 µM in the series on K562; 8.54 µM in the series with HepG2; 34.8 µM in the series on PC-3. Further, the LC50 (in the series with MCF7; in series [1]) was above 100 µM throughout. Moreover, the TGI is above 100 µM with MCF7; above 100 µM with HT-29; 72.6 µM in the series with K562; 48.9 µM in the series with HepG2; above 100 µM in the series on PC-3; above 100 µM in series [1]. The CC50 with HT-29 is above 100 µM; in the series on K562, above 100 µM; in the series with HepG2, 90.3 µM; with PC-3, above 100 µM. Besides, the GI50 at 72 h in series [1] is 23.6 µM.

As for `O=C(/N=C(/NC(=O)c1cc(-c2ccccc2)nc2ccccc12)[Se]Cc1ccccc1)c1cc(-c2ccccc2)nc2ccccc12`, the GI50 in the series with MCF7 came to 8.46 µM; in the series on HT-29, 6.07 µM; in the series on K562, 9.06 µM; in the series with HepG2, 25.8 µM; in the series with PC-3 it was 39.3 µM. Besides, the median lethal concentration (LC50) is 97 µM in the series with MCF7 and 97.04 µM in series [1]. Besides, the TGI in the series with MCF7 is 45.6 µM; in the series on HT-29 it was above 100 µM; with K562 it was 47.4 µM; in the series on HepG2 it was 52.4 µM; in the series on PC-3, 97.1 µM; in series [1], 45.56 µM. For the same compound, the CC50 in the series with HT-29 is above 100 µM; in the series on K562, 88.9 µM; in the series with HepG2 it was 78.9 µM; with PC-3, above 100 µM. In series [1], the GI50 at 72 h stood at 8.46 µM.

For `O=C(/N=C(/NC(=O)c1c2ccccc2nc2ccccc12)[Se]Cc1ccccc1)c1c2ccccc2nc2ccccc12`, the GI50 in the series on MCF7 came out at 53.7 µM; in the series on HT-29, 26.9 µM; with K562, 9.6 µM; in the series with HepG2, 30.4 µM; in the series with PC-3, 42.3 µM. Further, the 50% lethal concentration (LC50) (in the series on MCF7; in series [1]) was above 100 µM in each case. The TGI with MCF7 is 88.1 µM; in the series on HT-29, above 100 µM; in the series on K562, 44.5 µM; in the series with HepG2 it was 64.5 µM; in the series on PC-3, 77.4 µM; in series [1], 88.14 µM. For the same compound, the CC50 is above 100 µM in the series on HT-29, 80.7 µM in the series on K562, 98.5 µM in the series on HepG2 and above 100 µM in the series on PC-3. Besides, the GI50 at 72 h in series [1] came to 53.7 µM.

As for `COc1cccc2c1C(=O)c1c(O)c3c(c(O)c1C2=O)C[C@@](O)(C(=O)CO)C[C@@H]3O[C@H]1C[C@H](N)[C@H](O)[C@H](C)O1` [DOXORUBICIN], the 50% growth inhibitory concentration (GI50) in the series with MCF7 turned out to be 0.02 µM; in the series on HT-29, 0.2 µM; in the series with K562 it was 0.1 µM; in the series with PC-3 it was 0.25 µM. The concentration for total growth inhibition (TGI) in the series with MCF7 stood at 5.01 µM; in the series on HT-29 it was 25.4 µM; in the series with K562, 5.01 µM; in the series with PC-3, 3.16 µM. The CC50 in the series with HT-29 is 25.4 µM; with K562, 19.9 µM; with PC-3, 19.9 µM.

On to `COc1cc([C@@H]2c3cc4c(cc3[C@@H](O[C@@H]3O[C@@H]5CO[C@@H](C)O[C@H]5[C@H](O)[C@H]3O)[C@H]3COC(=O)[C@H]23)OCO4)cc(OC)c1O` [ETOPOSIDE], for which the GI50 with MCF7 stood at 19.9 µM; in the series with HT-29, 31.6 µM; in the series with K562 it was 12.6 µM; with PC-3 it was 0.63 µM. Also, the TGI is above 100 µM in the series on MCF7, above 100 µM in the series with HT-29, above 100 µM with K562 and 3.98 µM in the series with PC-3. The CC50 is above 100 µM in the series with HT-29, above 100 µM with K562 and 79.4 µM in the series on PC-3.

Turning to `CN(Cc1cnc2nc(N)nc(N)c2n1)c1ccc(C(=O)N[C@@H](CCC(=O)O)C(=O)O)cc1` [METHOTREXATE], the GI50 was found to be 0.06 µM in the series with MCF7, 0.04 µM with HT-29, 0.03 µM with K562 and 0.1 µM in the series with PC-3. In addition, the TGI with MCF7, with HT-29, with K562 and in the series on PC-3 was above 100 µM each time. Moreover, the CC50 in the series on HT-29 is 0.03 µM; with K562, above 100 µM; in the series with PC-3 it was above 100 µM.

As to `CC(=O)O[C@H]1C(=O)[C@@]2(C)[C@H]([C@H](OC(=O)c3ccccc3)[C@]3(O)C[C@H](OC(=O)[C@H](O)[C@@H](NC(=O)c4ccccc4)c4ccccc4)C(C)=C1C3(C)C)[C@]1(OC(C)=O)CO[C@@H]1C[C@@H]2O` [PACLITAXEL], the GI50 was 0.003 µM with MCF7, 0.003 µM in the series on HT-29, 0.004 µM in the series on K562 and 0.004 µM with PC-3. Further, the concentration for total growth inhibition (TGI) is above 100 µM with MCF7, 79.4 µM in the series on HT-29, 15.8 µM in the series on K562 and 12.6 µM in the series on PC-3. Also, the results for the CC50 in the series on HT-29, with K562 and with PC-3 were 79.4 µM, above 100 µM and above 100 µM, respectively.
